# According to ChEMBL document CHEMBL1142626, “Insecticidal and mutagenic evaluation of two annonaceous acetogenins” (J Nat Prod, 2000):
# Legend:
# Salmonella typhimurium [1] = test: Mutagenic activity in Salmonella Typhimurium TA100 assessed as number of revertants at 1 ug/plate in presence of Wistar rat S9 liver homogenate; format: toxicity, organism-based, Liver S9 fraction; details: salmonella enterica subsp. enterica serovar typhimurium
# In short: (§1)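 Salmonella/microsome plate test, with or without S9 from livers of male Wistar rats (~200 g). Strain markers and spontaneous revertant counts were routinely verified. Revertants are reported as mean ± standard error of triplicate plates. Strain-specific positive controls were used, with 2-aminoanthracene for all strains when S9 was present.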
# Salmonella typhimurium [2] = test: Mutagenic activity in Salmonella Typhimurium TA98 assessed as number of revertants at 50 ug/plate in absence of Wistar rat S9 liver homogenate; format: toxicity, organism-based; details: salmonella enterica subsp. enterica serovar typhimurium
# In short: (§2)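 Salmonella/microsome plate test (Ames) in strain TA98, with genetic markers and spontaneous revertant counts verified routinely. Run with and without S9 mix, the S9 being liver postmitochondrial supernatant from male Wistar rats of about 200 g. Doses ran from 0.01 to 100 µg/plate. Revertants are the mean of triplicate plates with standard error. Positive controls were 0.5 µg 4-nitroquinoline-N-oxide without S9 and 15 µg 2-aminoanthracene with S9.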
# Salmonella typhimurium [3] = test: Mutagenic activity in Salmonella Typhimurium TA100 assessed as number of revertants at 100 ug/plate in absence of Wistar rat S9 liver homogenate; format: toxicity, organism-based; details: salmonella enterica subsp. enterica serovar typhimurium; in short: as §1
# Salmonella typhimurium [4] = test: Mutagenic activity in Salmonella Typhimurium TA102 assessed as number of revertants at 20 ug/plate in absence of Wistar rat S9 liver homogenate; format: toxicity, organism-based; details: salmonella enterica subsp. enterica serovar typhimurium; in short: as §1
# Salmonella typhimurium [5] = test: Mutagenic activity in Salmonella Typhimurium TA98 assessed as number of revertants at 50 ug/plate in presence of Wistar rat S9 liver homogenate; format: toxicity, organism-based, Liver S9 fraction; details: salmonella enterica subsp. enterica serovar typhimurium; in short: as §2
# [6] = tested on: Leptinotarsa decemlineata; test: Insecticidal activity against Leptinotarsa decemlineata assessed as mortality at 5 ug by hemolymph injection after 72 hrs; format: functional
# In short: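 Adult L. decemlineata (20 beetles) were injected with 5 µg in DMSO through the metepimeron suture of the thorax. Beetles were kept on potato leaves. Symptoms and mortality were recorded up to 3 days, analysed by contingency tables and Abbott-corrected.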
# Salmonella typhimurium [7] = test: Mutagenic activity in Salmonella Typhimurium TA98 assessed as number of revertants at 0.1 ug/plate in absence of Wistar rat S9 liver homogenate; format: toxicity, organism-based; details: salmonella enterica subsp. enterica serovar typhimurium; in short: as §1
# Salmonella typhimurium [8] = test: Mutagenic activity in Salmonella Typhimurium TA102 assessed as number of revertants at 0.01 ug/plate in absence of Wistar rat S9 liver homogenate; format: toxicity, organism-based; details: salmonella enterica subsp. enterica serovar typhimurium; in short: as §1
# Salmonella typhimurium [9] = test: Mutagenic activity in Salmonella Typhimurium TA102 assessed as number of revertants at 20 ug/plate in presence of Wistar rat S9 liver homogenate; format: toxicity, organism-based, Liver S9 fraction; details: salmonella enterica subsp. enterica serovar typhimurium; in short: as §1
# Salmonella typhimurium [10] = test: Mutagenic activity in Salmonella Typhimurium TA98 assessed as number of revertants at 0.01 ug/plate in absence of Wistar rat S9 liver homogenate; format: toxicity, organism-based; details: salmonella enterica subsp. enterica serovar typhimurium; in short: as §1
# Spodoptera littoralis [11] = test: Antifeedant effect against Spodoptera littoralis L6 larvae assessed as relative consumption rate at 10 ug, po after 72 hrs; format: functional
# In short: (§3)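 Preweighed, newly emerged S. littoralis L6 larvae (20 per experiment) were orally cannulated with 10 µg in 2 µL DMSO; controls got solvent alone. Relative consumption and growth rates were calculated at 72 h on a dry-weight basis. Log-transformed weights were analysed by ANOVA with LSD tests.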
# Salmonella typhimurium [12] = test: Mutagenic activity in Salmonella Typhimurium TA100 assessed as number of revertants at 100 ug/plate in presence of Wistar rat S9 liver homogenate; format: toxicity, organism-based, Liver S9 fraction; details: salmonella enterica subsp. enterica serovar typhimurium; in short: as §1
# Salmonella typhimurium [13] = test: Mutagenic activity in Salmonella Typhimurium TA100 assessed as number of revertants at 50 ug/plate in absence of Wistar rat S9 liver homogenate; format: toxicity, organism-based; details: salmonella enterica subsp. enterica serovar typhimurium; in short: as §1
# Salmonella typhimurium [14] = test: Mutagenic activity in Salmonella Typhimurium TA100 assessed as number of revertants at 0.1 ug/plate in absence of Wistar rat S9 liver homogenate; format: toxicity, organism-based; details: salmonella enterica subsp. enterica serovar typhimurium; in short: as §1
# Salmonella typhimurium [15] = test: Mutagenic activity in Salmonella Typhimurium TA100 assessed as number of revertants at 10 ug/plate in presence of Wistar rat S9 liver homogenate; format: toxicity, organism-based, Liver S9 fraction; details: salmonella enterica subsp. enterica serovar typhimurium; in short: as §1
# Salmonella typhimurium [16] = test: Mutagenic activity in Salmonella Typhimurium TA100 assessed as number of revertants at 0.01 ug/plate in absence of Wistar rat S9 liver homogenate; format: toxicity, organism-based; details: salmonella enterica subsp. enterica serovar typhimurium; in short: as §1
# Salmonella typhimurium [17] = test: Mutagenic activity in Salmonella Typhimurium TA102 assessed as number of revertants at 50 ug/plate in presence of Wistar rat S9 liver homogenate; format: toxicity, organism-based, Liver S9 fraction; details: salmonella enterica subsp. enterica serovar typhimurium; in short: as §1
# Salmonella typhimurium [18] = test: Bactericidal activity against Salmonella Typhimurium TA102 assessed as viability after 24 hrs in absence of Wistar rat S9 liver homogenate; format: functional, organism-based; details: Salmonella enterica subsp. enterica serovar Typhimurium
# In short: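 Viability assay: test solution or DMSO was mixed with diluted overnight culture and phosphate buffer (no S9) in top agar with histidine/biotin. The mixture was spread on nutrient agar and incubated 24 h at 37 °C. Colonies were counted to give viable bacteria per mL; positive and negative controls included; triplicate.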
# Salmonella typhimurium [19] = test: Mutagenic activity in Salmonella Typhimurium TA98 assessed as number of revertants at 0.1 ug/plate in presence of Wistar rat S9 liver homogenate; format: toxicity, organism-based, Liver S9 fraction; details: salmonella enterica subsp. enterica serovar typhimurium; in short: as §1
# Salmonella typhimurium [20] = test: Mutagenic activity in Salmonella Typhimurium TA98 assessed as number of revertants at 20 ug/plate in presence of Wistar rat S9 liver homogenate; format: toxicity, organism-based, Liver S9 fraction; details: salmonella enterica subsp. enterica serovar typhimurium; in short: as §2
# Salmonella typhimurium [21] = test: Mutagenic activity in Salmonella Typhimurium TA98 assessed as number of revertants at 1 ug/plate in absence of Wistar rat S9 liver homogenate; format: toxicity, organism-based; details: salmonella enterica subsp. enterica serovar typhimurium; in short: as §1
# Spodoptera littoralis [22] = test: Antifeedant effect against Spodoptera littoralis L6 larvae assessed as relative growth rate at 10 ug, po after 72 hrs; format: functional; in short: as §3
# Salmonella typhimurium [23] = test: Mutagenic activity in Salmonella Typhimurium TA98 assessed as number of revertants at 0.01 ug/plate in presence of Wistar rat S9 liver homogenate; format: toxicity, organism-based, Liver S9 fraction; details: salmonella enterica subsp. enterica serovar typhimurium; in short: as §1
# Salmonella typhimurium [24] = test: Mutagenic activity in Salmonella Typhimurium TA98 assessed as number of revertants at 100 ug/plate in presence of Wistar rat S9 liver homogenate; format: toxicity, organism-based, Liver S9 fraction; details: salmonella enterica subsp. enterica serovar typhimurium; in short: as §2
# Salmonella typhimurium [25] = test: Mutagenic activity in Salmonella Typhimurium TA98 assessed as number of revertants at 10 ug/plate in absence of Wistar rat S9 liver homogenate; format: toxicity, organism-based; details: salmonella enterica subsp. enterica serovar typhimurium; in short: as §1
structure (smiles),measurement,setting,value
CCCCCCCCCCCC[C@@H](O)[C@H]1CC[C@H]([C@H](O)CCCC[C@H](O)CCCCC[C@@H](O)CC2=CC(C)OC2=O)O1 (stereo not given in full) [ANNONACIN],Activity,Salmonella typhimurium [1],140
same,Activity,Salmonella typhimurium [2],21
same,Activity,Salmonella typhimurium [3],68
same,Activity,Salmonella typhimurium [4],204
same,Activity,Salmonella typhimurium [5],25
same,Activity,[6],29.68%
same,Activity,Salmonella typhimurium [7],30
same,Activity,Salmonella typhimurium [8],328
same,Activity,Salmonella typhimurium [9],432
same,Activity,Salmonella typhimurium [10],33
same,Activity,Spodoptera littoralis [11],20.53 mg
same,Activity,Salmonella typhimurium [12],88
same,Activity,Salmonella typhimurium [13],85
same,Activity,Salmonella typhimurium [14],142
same,Activity,Salmonella typhimurium [15],145
same,Activity,Salmonella typhimurium [16],150
same,Activity,Salmonella typhimurium [17],430
same,Activity,Salmonella typhimurium [18],Non-toxic
same,Activity,Salmonella typhimurium [19],21
same,Activity,Salmonella typhimurium [20],26
same,Activity,Salmonella typhimurium [21],32
same,Activity,Spodoptera littoralis [22],3.44 mg
same,Activity,Salmonella typhimurium [23],36
same,Activity,Salmonella typhimurium [24],28
same,Activity,Salmonella typhimurium [25],34
